# Measured values from different studies.
# Each line is one published result; the experiments were not run side by side.
# Target: Serine/threonine-protein kinase RIO1 (RIOK1, Homo sapiens, UniProt Q9BRS2)
# One construct used (Q9BRS2 1-568): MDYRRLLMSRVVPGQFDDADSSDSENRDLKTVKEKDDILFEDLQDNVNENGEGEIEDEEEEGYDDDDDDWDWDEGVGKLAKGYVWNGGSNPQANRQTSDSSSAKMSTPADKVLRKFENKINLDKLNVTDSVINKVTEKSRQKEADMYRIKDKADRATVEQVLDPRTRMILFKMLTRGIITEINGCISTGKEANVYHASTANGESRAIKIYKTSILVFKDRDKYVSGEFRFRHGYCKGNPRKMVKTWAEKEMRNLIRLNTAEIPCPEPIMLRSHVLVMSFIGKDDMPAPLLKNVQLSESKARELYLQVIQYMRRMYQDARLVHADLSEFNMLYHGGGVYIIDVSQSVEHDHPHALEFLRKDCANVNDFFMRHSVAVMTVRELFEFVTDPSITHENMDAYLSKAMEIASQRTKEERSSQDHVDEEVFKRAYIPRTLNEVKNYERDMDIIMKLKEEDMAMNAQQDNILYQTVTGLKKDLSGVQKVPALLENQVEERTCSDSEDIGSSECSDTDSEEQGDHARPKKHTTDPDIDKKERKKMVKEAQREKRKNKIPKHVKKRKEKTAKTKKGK
Structure (SMILES),assay,conditions,remaining binding [%]
C[C@@H]1CN(c2cc(-c3n[nH]c4ccc(OC5(C)CC5)cc34)ncn2)C[C@H](C)O1,"cell-free assay, competition with immobilised ligand",0.1 µM,100
c1cnn2ncc(-c3ccnc(N4CCC45COC5)n3)c2c1,binding,1 µM,36
COc1ccc2cc(OCC3(C(=O)O)CN(C(=O)c4ccc(F)cc4)C3)ccc2c1,"cell-free assay, competition with immobilised ligand",1 µM,100
CN(C)c1nccc(-c2cnn3ncccc23)n1,binding,1 µM,100
O=C(Nc1c[nH]nc1C(=O)NC1CCNCC1)c1cc(F)cc(F)c1,"binding, competition with immobilised ligand",1 µM,68
CCCOc1ccc([C@@H]2[C@@H](C(=O)O)[C@H](c3ccc4c(c3)OCO4)CN2CC(=O)Nc2c(CC)cccc2CC)cc1,"cell-free assay, competition with immobilised ligand",1 µM,100
O=C(c1ccc(Nc2ncc(Cl)c(-c3ccc(Cl)s3)n2)cc1)N1CCC(N2CCCC2)CC1,"binding, competition with immobilised ligand",1 µM,0
F[C@@H]1CCN(c2nccc(-c3cnn4ncccc34)n2)C1,binding,1 µM,93
COc1ccc2c(c1)O[C@@H](c1ccc(OC)c(OC)c1)C[C@H]2NC(=O)C1(c2ccc3c(c2)OC(F)(F)O3)CC1,"cell-free assay, competition with immobilised ligand",1 µM,100
CN(CCCC(F)(F)F)c1nccc(-c2cnn3ncccc23)n1,binding,1 µM,100
CNC(=O)[C@@H]1CC[C@@H](n2c(-c3ccc4cnccc4c3)nc3ccc(C(=O)NCc4cccc(C(N)=O)c4)cc32)C1,"binding, competition with immobilised ligand",1 µM,100
Cc1nc(Cc2cccc(C(F)(F)F)c2)sc1-c1ccc(C(N)=O)nc1,"cell-free assay, competition with immobilised ligand",1 µM,94
CN(C)c1ncc(F)c(-c2cnn3ncccc23)n1,binding,1 µM,100
O=C(c1ccc(Nc2ncc(Cl)c(-c3cc4ccccc4s3)n2)cc1)N1CCC(N2CCCC2)CC1,"binding, competition with immobilised ligand",1 µM,0
Nc1ncc2c(n1)-c1c([nH]c3ccc(C#CC4CC4)cc13)CCCC2,"binding, competition with immobilised ligand",1 µM,80
COc1cnc(Nc2cccc(S(N)(=O)=O)c2)nc1N1CCN(c2ccccc2)C(=O)C1,"binding, competition with immobilised ligand",1 µM,49
CCC(=N\O)/C(C)=C/c1ccc(F)cc1,"cell-free assay, competition with immobilised ligand",1 µM,80
C=CC(=O)N1CCC(C(=O)NCC(=O)N2CCN(c3nc(-c4cnc(N)nc4C(F)F)nc(N4CCOCC4)n3)CC2)CC1,"binding, competition with immobilised ligand",1 µM,98
C[C@@H]1CCN(c2nccc(-c3cnn4ncccc34)n2)C1,binding,1 µM,75
CN(C)C(=O)Cn1cc(-c2nc(C3(c4ccc(-c5cnc(N)nc5)cc4)CC3)no2)cn1,"cell-free assay, competition with immobilised ligand",1 µM,100
C[C@@H](c1ccc(-n2cnc3c(N)ncnc32)cc1)N1CCc2nn(C)c(Cc3ccccc3)c2C1=O,"binding, competition with immobilised ligand",0.1 µM,69
O=C(NCCCN1CCOCC1)c1ccc(Nc2ncc(Cl)c(-c3ccc(Cl)s3)n2)cc1,"binding, competition with immobilised ligand",1 µM,0.05
